# Active and inactive are the calls of the source. No cut-off for these calls is given here.
# How the values were obtained:
# [1] = biological target: Plasminogen (Homo sapiens) (UniProt P00747); test: Allosteric inhibition of full length human plasmin by using chromogenic substrate spectrozyme PL preincubated for 5 mins followed by substrate addition by spectrophotometric method
# Outline: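 Inhibitor added from 0–20 mM aqueous stocks, or vehicle. After 5 min, Spectrozyme PL added (1 mM stock). Residual activity taken from initial rate of A405 rise. Logistic fit gives IC50, efficacy and Hill slope.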
# [2] = biological target: Plasminogen (Homo sapiens) (UniProt P00747); test: Binding affinity to human plasmin assessed as loss of intrinsic tryptophan fluorescence at 250 uM by spectrofluorometric method
# [3] = species: Homo sapiens; test: Inhibition of human chymotrypsin using chromogenic substrate spectrozyme Cty preincubated for 5 mins followed by substrate addition by spectrophotometric method
# Outline: (§1)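 Tris-HCl pH 7.4 buffer (100 mM NaCl, 2.5 mM CaCl2, 0.1% PEG8000, 0.02% Tween80) at 37 °C; factor IXa buffer also held 33% ethylene glycol. Final enzyme: factor Xa 1.09 nM, XIa 0.75 nM, XIIa 10 nM, IXa 250 nM, trypsin 0.145 µg/mL, chymotrypsin […]. Inhibitor from 0–20 mM stock, 5 min preincubation, then substrate. Initial A405 rate, sigmoidal dose–response fit.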
# [4] = biological target: Plasminogen (Homo sapiens) (UniProt P00747); conditions: 200 uM
# [5] = biological target: Prothrombin (Homo sapiens) (UniProt P00734); test: Inhibition of human thrombin by using chromogenic substrate spectrozyme TH preincubated for 5 mins followed by substrate addition by spectrophotometric method
# Outline: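 Thrombin at 6 nM final, 25 °C, in 20 mM Tris-HCl pH 7.4 with 100 mM NaCl, 2.5 mM CaCl2, 0.1% PEG8000, 0.02% Tween80. Inhibitor (0–20 mM stock) or vehicle preincubated 5 min with enzyme. Spectrozyme TH added (1.0 mM stock). Residual activity read as initial rate of A405 increase and fitted to a sigmoidal dose–response curve.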
# [6] = biological target: Coagulation factor XI (Homo sapiens) (UniProt P03951); test: Inhibition of human F11a by using chromogenic substrate S-2366 preincubated for 5 mins followed by substrate addition by spectrophotometric method; outline: as §1
# Sequence of Coagulation factor XI (Homo sapiens) (P03951 19-387 limits assumed): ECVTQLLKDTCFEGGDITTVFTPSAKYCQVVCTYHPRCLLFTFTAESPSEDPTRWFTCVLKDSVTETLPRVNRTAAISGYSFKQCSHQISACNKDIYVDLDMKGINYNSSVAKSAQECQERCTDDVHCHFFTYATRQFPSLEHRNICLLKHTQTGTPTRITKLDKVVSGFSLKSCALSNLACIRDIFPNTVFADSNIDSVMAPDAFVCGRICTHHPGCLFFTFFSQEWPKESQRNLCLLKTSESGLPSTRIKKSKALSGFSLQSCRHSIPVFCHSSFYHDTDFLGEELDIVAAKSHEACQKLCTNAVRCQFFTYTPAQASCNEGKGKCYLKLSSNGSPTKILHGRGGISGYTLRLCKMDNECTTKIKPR
# Sequence of Coagulation factor XI (Homo sapiens) (P03951 388-625 limits assumed): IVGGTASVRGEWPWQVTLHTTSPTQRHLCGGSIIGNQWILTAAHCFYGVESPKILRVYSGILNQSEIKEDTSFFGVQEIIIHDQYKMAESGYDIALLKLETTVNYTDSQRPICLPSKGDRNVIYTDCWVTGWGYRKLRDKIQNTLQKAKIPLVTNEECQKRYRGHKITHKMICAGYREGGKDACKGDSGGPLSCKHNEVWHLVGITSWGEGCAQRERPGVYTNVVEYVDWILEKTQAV
# [7] = biological target: Coagulation factor X (Homo sapiens) (UniProt P00742); test: Inhibition of human F10a by using chromogenic substrate spectrozyme F10a preincubated for 5 mins followed by substrate addition by spectrophotometric method; outline: as §1
# Sequence of Coagulation factor X (Homo sapiens) (P00742 41-179 limits assumed): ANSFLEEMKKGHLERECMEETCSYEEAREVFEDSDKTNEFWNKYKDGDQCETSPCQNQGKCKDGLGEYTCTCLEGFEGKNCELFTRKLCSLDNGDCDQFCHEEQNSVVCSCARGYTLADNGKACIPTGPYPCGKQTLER
# Sequence of Coagulation factor X (Homo sapiens) (P00742 235-488 limits assumed): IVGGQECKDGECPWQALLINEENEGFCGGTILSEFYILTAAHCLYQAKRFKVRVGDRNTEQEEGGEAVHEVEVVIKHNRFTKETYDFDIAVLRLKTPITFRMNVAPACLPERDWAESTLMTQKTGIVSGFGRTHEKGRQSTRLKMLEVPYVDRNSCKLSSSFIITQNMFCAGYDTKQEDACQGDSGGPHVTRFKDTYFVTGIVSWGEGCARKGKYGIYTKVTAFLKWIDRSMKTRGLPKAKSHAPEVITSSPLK
# Sequence of Plasminogen (Homo sapiens) (P00747 97-580 limits assumed): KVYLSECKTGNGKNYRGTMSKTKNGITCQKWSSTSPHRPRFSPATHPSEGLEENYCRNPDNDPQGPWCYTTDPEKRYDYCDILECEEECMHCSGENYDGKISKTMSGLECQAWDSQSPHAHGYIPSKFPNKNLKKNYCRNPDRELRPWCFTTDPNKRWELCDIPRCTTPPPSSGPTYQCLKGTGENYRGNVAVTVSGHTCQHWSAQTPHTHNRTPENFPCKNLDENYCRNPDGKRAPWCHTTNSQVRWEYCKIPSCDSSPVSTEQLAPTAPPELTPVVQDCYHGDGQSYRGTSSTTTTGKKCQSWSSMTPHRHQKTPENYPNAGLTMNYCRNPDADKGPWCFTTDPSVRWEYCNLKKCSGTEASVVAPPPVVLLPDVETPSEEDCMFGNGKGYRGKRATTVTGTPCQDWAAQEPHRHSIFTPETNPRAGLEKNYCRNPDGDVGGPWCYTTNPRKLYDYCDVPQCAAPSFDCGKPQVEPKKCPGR
# Sequence of Plasminogen (Homo sapiens) (P00747 581-810 limits assumed): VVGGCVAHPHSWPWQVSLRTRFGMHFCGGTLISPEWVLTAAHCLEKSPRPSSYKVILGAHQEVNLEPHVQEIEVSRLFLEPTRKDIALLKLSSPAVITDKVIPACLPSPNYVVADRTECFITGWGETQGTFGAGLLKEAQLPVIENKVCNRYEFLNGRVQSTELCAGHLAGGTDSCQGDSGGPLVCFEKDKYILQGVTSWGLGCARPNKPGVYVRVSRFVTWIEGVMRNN
Efficacy [1],SMILES,other results
94%,Cc1cc(COc2cc(OS(=O)(=O)O)cc3oc(-c4ccc(OS(=O)(=O)O)cc4)cc(=O)c23)c(C)cc1COc1cc(OS(=O)(=O)O)cc2oc(-c3ccc(OS(=O)(=O)O)cc3)cc(=O)c12,Activity [2]: 108%
63%,O=c1cc(-c2ccc(OS(=O)(=O)O)cc2)oc2cc(OS(=O)(=O)O)cc(OCc3cccc(COc4cc(OS(=O)(=O)O)cc5oc(-c6ccc(OS(=O)(=O)O)cc6)cc(=O)c45)n3)c12,
79%,O=c1cc(-c2ccc(OS(=O)(=O)O)cc2)oc2cc(OS(=O)(=O)O)cc(OCCOc3cc(OS(=O)(=O)O)cc4oc(-c5ccc(OS(=O)(=O)O)cc5)cc(=O)c34)c12,
72%,O=c1c(OS(=O)(=O)O)c(-c2ccc(OS(=O)(=O)O)c(OS(=O)(=O)O)c2)oc2cc(OS(=O)(=O)O)cc(OCCCCOc3cc(OS(=O)(=O)O)cc4oc(-c5ccc(OS(=O)(=O)O)c(OS(=O)(=O)O)c5)c(OS(=O)(=O)O)c(=O)c34)c12,
111%,O=c1c(O)c(-c2ccc(O)c(O)c2)oc2cc(O)cc(OCc3ccc(COc4cc(O)cc5oc(-c6ccc(O)c(O)c6)c(O)c(=O)c45)cc3)c12,Efficacy [5]: 91%; Efficacy [6]: 109%; Efficacy [7]: 104%
107%,O=c1c(OS(=O)(=O)O)c(-c2ccc(OS(=O)(=O)O)c(OS(=O)(=O)O)c2)oc2cc(OS(=O)(=O)O)cc(OCc3cccc(COc4cc(OS(=O)(=O)O)cc5oc(-c6ccc(OS(=O)(=O)O)c(OS(=O)(=O)O)c6)c(OS(=O)(=O)O)c(=O)c45)c3)c12,
89%,O=c1cc(-c2ccc(OS(=O)(=O)O)cc2)oc2cc(OS(=O)(=O)O)cc(OCc3ccc(COc4cc(OS(=O)(=O)O)cc5oc(-c6ccc(OS(=O)(=O)O)cc6)cc(=O)c45)cc3)c12,
86%,O=c1cc(-c2ccc(OS(=O)(=O)O)cc2)oc2cc(OS(=O)(=O)O)cc(OCc3cccc(COc4cc(OS(=O)(=O)O)cc5oc(-c6ccc(OS(=O)(=O)O)cc6)cc(=O)c45)c3)c12,
109%,O=c1cc(-c2ccc(OS(=O)(=O)O)cc2)oc2cc(OS(=O)(=O)O)cc(OCc3ccc(COc4cc(OS(=O)(=O)O)cc5oc(-c6ccc(OS(=O)(=O)O)c(OS(=O)(=O)O)c6)c(OS(=O)(=O)O)c(=O)c45)cc3)c12,
79%,O=c1cc(-c2ccc(OS(=O)(=O)O)cc2)oc2cc(OS(=O)(=O)O)cc(OCc3ccc(-c4ccc(COc5cc(OS(=O)(=O)O)cc6oc(-c7ccc(OS(=O)(=O)O)cc7)cc(=O)c56)cc4)cc3)c12,
90%,O=c1cc(-c2ccc(OS(=O)(=O)O)cc2)oc2cc(OS(=O)(=O)O)cc(OC/C=C/COc3cc(OS(=O)(=O)O)cc4oc(-c5ccc(OS(=O)(=O)O)cc5)cc(=O)c34)c12,Activity [2]: 101%
90%,O=c1cc(-c2ccc(OS(=O)(=O)O)cc2)oc2cc(OS(=O)(=O)O)cc(OCCCCOc3cc(OS(=O)(=O)O)cc4oc(-c5ccc(OS(=O)(=O)O)cc5)cc(=O)c34)c12,
90%,O=c1c(OS(=O)(=O)O)c(-c2ccc(OS(=O)(=O)O)c(OS(=O)(=O)O)c2)oc2cc(OS(=O)(=O)O)cc(OCc3cccc(COc4cc(OS(=O)(=O)O)cc5oc(-c6ccc(OS(=O)(=O)O)c(OS(=O)(=O)O)c6)c(OS(=O)(=O)O)c(=O)c45)n3)c12,
104%,Cc1cc(COc2cc(OS(=O)(=O)O)cc3oc(-c4ccc(OS(=O)(=O)O)c(OS(=O)(=O)O)c4)c(OS(=O)(=O)O)c(=O)c23)c(C)cc1COc1cc(OS(=O)(=O)O)cc2oc(-c3ccc(OS(=O)(=O)O)c(OS(=O)(=O)O)c3)c(OS(=O)(=O)O)c(=O)c12,Activity [2]: 90%
80%,O=c1c(OS(=O)(=O)O)c(-c2ccc(OS(=O)(=O)O)c(OS(=O)(=O)O)c2)oc2cc(OS(=O)(=O)O)cc(OCc3ccc(-c4ccc(COc5cc(OS(=O)(=O)O)cc6oc(-c7ccc(OS(=O)(=O)O)c(OS(=O)(=O)O)c7)c(OS(=O)(=O)O)c(=O)c56)cc4)cc3)c12,

SMILES,Efficacy [1],other results
O=c1c(OS(=O)(=O)O)c(-c2ccc(OS(=O)(=O)O)c(OS(=O)(=O)O)c2)oc2cc(OS(=O)(=O)O)cc(OCc3ccc(COc4cc(OS(=O)(=O)O)cc5oc(-c6ccc(OS(=O)(=O)O)c(OS(=O)(=O)O)c6)c(OS(=O)(=O)O)c(=O)c45)cc3)c12,93 to 98%,Efficacy [3]: 92%; inhibition [4]: Active; Efficacy [5]: 77%; Efficacy [6]: 93%
